Screening data as filed in PubChem BioAssay.
IMP-1 inh – inhibitors of Pseudomonas aeruginosa IMP-1 metallo-beta-lactamase; AID 1556; purified IMP-1, nitrocefin hydrolysis, epi-absorbance fluorescence; inhibition, % at 5.6 µM; 290,000 compounds, 0.45% hits;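 active means inhibition above the mean plus 3 SD of all compounds in the same screening run, cut at about 4.5% in these data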;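 further: 0% = IMP-1 with DMSO and 100% = DMSO wells lacking enzyme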
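Assay system: purified IMP-1; Quantity: IMP-1 0.2 nM before substrate addition; Medium: HEPES buffer pH 7.1 with ZnSO4 and Brij 35; Incubation: 15 min enzyme–compound preincubation, then 25 min nitrocefin reaction, 25 °C; Signal: fluorescence quenching readout, ex 480/em 530 nm; Controls: DMSO with and without IMP-1; Repeats: singlicate testing.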
ATG4B inh – blocks human ATG4B protease cleavage of LC3 substrate | inhibition, % at 8.33 µM | 340,000 compounds, 0.51% hits | AID 504462 | ATG4B cleavage of LC3-PLA2, NBD-HPC fluorescence, 1 h; in the data active means inhibition above about 40%
Target sequence (Q9Y4P1 whole entry, looked up): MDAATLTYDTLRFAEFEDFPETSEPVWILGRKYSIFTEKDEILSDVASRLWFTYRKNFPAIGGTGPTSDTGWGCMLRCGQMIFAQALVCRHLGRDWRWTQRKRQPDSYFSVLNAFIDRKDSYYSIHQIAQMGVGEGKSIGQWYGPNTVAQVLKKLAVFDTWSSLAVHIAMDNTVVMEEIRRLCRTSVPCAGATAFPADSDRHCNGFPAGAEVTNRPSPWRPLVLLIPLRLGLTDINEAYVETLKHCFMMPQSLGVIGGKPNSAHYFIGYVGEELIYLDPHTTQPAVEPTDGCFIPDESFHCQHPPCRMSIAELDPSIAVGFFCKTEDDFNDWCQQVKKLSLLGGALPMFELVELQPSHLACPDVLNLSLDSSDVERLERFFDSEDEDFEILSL
beta cell repl – inducers of beta-cell replication in MIN6 cells; MIN6 cells proliferation, ATPlite luminescence, 48 h; cells starved in 0.2% serum; 100% = growth in 10% serum; proliferation, % at 10 µM; 330,000 compounds, 0.29% hits;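 active means compounds whose signal lies at least 3.5 SD above the mean of all wells on their plate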;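 further: 0% = DMSO-treated cells in low-serum medium and 100% = 10% serum control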
HKDC1 inh – HKDC1 (human) hexokinase inhibition | Q2TB90 | recombinant HKDC1, G6PDH/diaphorase resazurin coupled fluorescence | inhibition, % at 20 µM | 340,000 compounds, 0.16% hits | AID 493160;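 active means inhibition above about 35% when tested at 20 µM, limit read from the data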;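 further: plate controls were DMSO wells with enzyme for no effect and DMSO wells lacking enzyme for full effect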
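Assay system: recombinant HKDC1 hexokinase; detection: coupled resazurin fluorescence, excitation 525 nm, emission 613 nm; benchmarks: DMSO-plus-enzyme-mix negative control, buffer-substituted positive control; compound dosing: single 20 µM dose; schedule: 90 min at room temperature in dark; also added: glucose plus 1 mM ATP as hexokinase substrates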
PvdQ inh – P. aeruginosa PvdQ acylase inhibition | purified PvdQ acylase, fluorescence plate reader | inhibition, % at 10 µM | 340,000 compounds, 0.063% hits | AID 488965; in the data active means inhibition above about 30%, passing the limit was not always enough;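 further: 0% = vehicle neutral wells and 100% = reference inhibitor wells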
VIM-2 inhibitor – blocks Pseudomonas aeruginosa VIM-2 metallo-beta-lactamase; 290,000 compounds, 0.89% hits; inhibition, % at 5.6 µM; purified VIM-2, nitrocefin hydrolysis, epi-absorbance fluorescence;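 active means inhibition above the mean of all tested compounds plus 3 SD, cutoff set per screening run, cut at about 7.5% in these data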;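 further: red hydrolysis product quenches plate fluorescence so inhibitors raise well fluorescence; 0% = enzyme with DMSO and 100% = DMSO without enzyme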
* = called active by the depositor; x = no result shown. Hits are enriched below; roughly 2% of the tested compounds scored in any of these assays.

SMILES | IMP-1 inh | ATG4B inh | beta cell repl | HKDC1 inh | PvdQ inh | VIM-2 inhibitor
CCCN(CCC)CCNC(=O)c1cc2c(=O)n(C)c3ccccc3c2n1C | -4 | -11 | -1 | 3 | 1 | 22*
O=CN(c1ccccc1)c1ccc2ccccc2c1 | -2 | 4 | -4 | 2 | 79* | -3
CCCCn1c(/N=C/c2ccccc2NS(=O)(=O)c2ccc(C)cc2)nc2ccccc21 | -3 | 32 | x | 8 | 12 | -5
CC(=O)c1ccc(Nc2cc(C)nc3ccc(C)cc23)cc1 | -1 | -1 | -3 | -13 | -7 | 8.4*
COC(=O)C(=O)C/C(=N/Nc1ncnc2ccccc12)c1ccc(Cl)cc1 | 1 | -7 | 2 | -5 | 6 | -1
CCN(C(=O)CSc1nccc(=O)[nH]1)C1CCCCC1 | x | 1 | -1 | -3 | 9 | x
c1ccc2c(-c3[nH]ncc3CNCCCn3ncc4ccccc43)cccc2c1 | 1 | 2 | -6 | -8 | 9 | 2
CCn1cc(C(=O)N[C@H](C(=O)NCCCO)C(C)C)c(=O)c2cc3c(cc21)OCO3 | -1 | -7 | -2 | -4 | -17 | 2
O=C(O)CSc1ncnc2c1sc1nc(-c3ccccc3)c3c(c12)CCC3 | 9.4* | -2 | -5 | -5 | -8 | -2
COc1ccc(OC)c(C2Nc3c(Cl)ccc(C(=O)O)c3C3C=CCC32)c1 (stereo not drawn) | 11* | -3 | 1 | -7 | -1 | -1
O=C1C2CC=C(Cl)CC2C(=O)N1CCc1ccccc1 (stereo not drawn) | 6.9* | 21 | 4 | -5 | -12 | -1
COc1ccc(C(CNc2ncnc3sc(C)c(C)c23)N(C)C)cc1 (stereo not drawn) | 0 | 13 | -3 | 0 | -9 | 8.8*
Cc1ccc(NC(=O)c2ccccc2)cc1 | -3 | -12 | -1 | 0 | 1 | -4
COc1ccc(-c2csc(Nc3cccnc3)n2)cc1OC | -2 | -18 | -1 | -2 | 5 | 12*
CCCn1c(SCC(=O)Nc2nnc(C)s2)nnc1C1CC1 | -2 | -8 | -2 | -3 | -16 | 7.8*
Cc1cc(C(=O)CCC(=O)Nc2ncccc2O)c(C)s1 | x | -1 | -3 | -1 | -21 | x
O=C(N/N=C\c1cccc(Cl)c1)c1ccc(Cn2cc(Br)c([N+](=O)[O-])n2)o1 | -1 | -3 | -1 | 2 | -4 | 0
Cc1cc(Nc2ccc(C)c(C)c2)c2ccccc2n1 | 0 | -3 | -3 | 1 | -8 | 8.6*
Cc1ccc(C(C)C)cc1OCC(=O)NCCCn1ccnc1 | x | 6 | -1 | -1 | -20 | x
CC[C@H]1C(O)C[C@H]2CCN3C(=O)CCC[C@H]1[C@H]23 (stereo partly drawn) | x | -6 | x | -6 | -10 | x
CC1=C(C(=O)Nc2ccccc2)C(c2ccncc2)C(C#N)=C(SCC(=O)NC(C)C)N1 (stereo not drawn) | -7 | -15 | 0 | -2 | -15 | -3
O=C1C(Cl)=C(Nc2ccccc2)C(=O)c2ccccc21 | -1 | -1 | x | -38 | -10 | 1
CN(C)c1nc(N)nc(Cn2ccnc2)n1 | -3 | 10 | 0 | -4 | -19 | 8.8*
Cc1ccc2c(c1)c1ccc3c(c1n2C)C(=O)C=CC3=O | -1 | 1 | -5 | 2 | -17 | 12*
O=C(CN1C(=O)/C(=C/c2ccc(F)cc2)SC1=S)NC1CCS(=O)(=O)C1 (stereo not drawn) | 11* | 4 | -1 | -5 | 1 | 1
CCc1noc(C)c1C(=O)N1CCN(S(=O)(=O)c2cc(C)ccc2C)CC1 | -3 | 0 | 5 | -9 | -10 | -1
CN1C(=O)c2cccc3c(S(=O)(=O)Nc4ccc(O)c(C(=O)O)c4)ccc1c23 | 2 | -6 | 2 | 20 | 2 | 12*
COC(=O)c1ccccc1NC(=S)N(Cc1ccc2c(c1)OCO2)Cc1cc2ccc(OC)cc2[nH]c1=O | -3 | -8 | -2 | 11 | -7 | -3
Cc1ccc2oc(C(=O)N3CCCCCC3)c(C)c2c1 | -4 | 2 | -2 | -3 | 0 | -1
Clc1ccc2[nH]c3c(NCCCN4CCOCC4)ncnc3c2c1 | 2 | -9 | 2 | 2 | 4 | 9.9*
